# Measured values: ChEMBL document CHEMBL1122782, “Bulky amine analogues of ketoprofen: potent antiinflammatory agents” (J Med Chem, 1984)
# How the values were obtained:
# Rattus norvegicus [1] = experiment: Ulcerogenicity was measured in stomach during the 3 week adjuvant arthritis test, no of animals with ulcers out of 8 animals tested at 0.08 mM/kg (33.7 mg) was reported; assay type: functional
# Summary of the method: (§1)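 Male Sprague-Dawley rats (200–230 g) were injected in the plantar tissue of one hind paw with 0.1 mL of 0.6% M. butyricum suspension in heavy mineral oil. Daily oral gavage began on the day of adjuvant injection and ran for the 21 days, with drug suspended in 1% gum tragacanth or a corn oil-water emulsion. At the end the rats were sacrificed and the small intestine and stomach were examined for ulcers. Results are given as animals with ulcers/animals tested.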
# Rattus norvegicus [2] = experiment: Antiinflammatory efficacy is measured by the weight gain in rats during the 3 week adjuvant arthritis test at 0.005 mM/kg (2.11 mg); assay type: functional
# Summary of the method: (§2)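 Rats were adjuvant-injected (M. butyricum in mineral oil, one hind paw) or given a mineral-oil placebo. They were dosed by gavage daily for 21 days from the injection day, with vehicle only for both control groups, then weighed at the end. Weight gain % = (treated − adjuvant control)/(negative control − adjuvant control) × 100.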
# Rattus norvegicus [3] = experiment: The percent inhibition was calculated from the average differences in hind paw volume between the adjuvant injected controls and the adjuvant-injected medicated rats at 0.08 mmol/kg; 80-89; assay type: functional
# Rattus norvegicus [4] = experiment: Antiinflammatory efficacy is measured by the weight gain in rats during the 3 week adjuvant arthritis test at 0.02 mM/kg (8.43 mg); assay type: functional; summary of the method: as §2
# Rattus norvegicus [5] = experiment: Ulcerogenicity was measured in intestine during the 3 week adjuvant arthritis test, no of animals with ulcers out of animals tested at 0.16 mM/kg (67.4 mg) was reported; toxic; assay type: functional, organism-based; summary of the method: as §1
# Rattus norvegicus [6] = experiment: Antiinflammatory efficacy is measured by the percent inhibition of paw volume during the 3 week adjuvant arthritis test at 0.005 mM/kg (2.11 mg); assay type: functional
# Summary of the method: (§3)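 Male Sprague-Dawley rats (200–230 g) were used in groups of eight. Each received 0.1 mL of 0.6% M. butyricum in heavy mineral oil into the plantar tissue of one hind paw. Daily oral gavage in 1% gum tragacanth or corn oil-water emulsion began on the injection day and ran 21 days. Total hind paw volume was measured by mercury displacement, and inhibition was taken versus vehicle-treated adjuvant controls.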
# Rattus norvegicus [7] = experiment: Antiinflammatory efficacy is measured by the percent inhibition of paw volume during the 3 week adjuvant arthritis test at 0.02 mM/kg (8.43 mg); assay type: functional; summary of the method: as §3
# Rattus norvegicus [8] = experiment: Ulcerogenicity was measured in stomach during the 3 week adjuvant arthritis test, no of animals with ulcers out of 4 animals tested at 0.02 mM/kg (8.43 mg) was reported; assay type: functional; summary of the method: as §1
# Rattus norvegicus [9] = species on record: Rattus norvegicus; experiment: Compound was evaluated for highest non-ulcerogenic dose (less than 50% ulcer incidence); assay type: functional; conditions: read-out: ED50
# Summary of the method: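 Taken from the 21-day adjuvant arthritis test in male Sprague-Dawley rats dosed orally each day from the day of adjuvant injection. Small intestines and stomachs were examined for ulceration at the end. The value is the highest dose giving less than 50% ulcer incidence.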
# Rattus norvegicus [10] = experiment: Ulcerogenicity was measured in intestine during the 3 week adjuvant arthritis test, no of animals with ulcers out of 4 animals tested at 0.02 mM/kg (8.43 mg) was reported; assay type: functional
# Summary of the method: (§4)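 In the 21-day adjuvant arthritis model, male Sprague-Dawley rats (200–230 g) received an M. butyricum mineral-oil suspension into one hind paw. They were dosed daily by gavage from the day of injection. At the end of the study the rats were killed, and the small intestines were examined for ulcers. Results are given as the number of ulcerated animals over the number tested.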
# Rattus norvegicus [11] = experiment: Ulcerogenicity was measured in intestine during the 3 week adjuvant arthritis test, no of animals with ulcers out of 8 animals tested at 0.08 mM/kg (33.7 mg) was reported; assay type: functional; summary of the method: as §4
# Rattus norvegicus [12] = experiment: Antiinflammatory efficacy is measured by the percent inhibition of paw volume during the 3 week adjuvant arthritis test at 0.08 mM/kg (33.7 mg); assay type: functional; summary of the method: as §3
# Rattus norvegicus [13] = experiment: The mean increase in paw volume was compared between drug treated groups and placebo to calculate the percent inhibition in rats at 0.02 mmol/kg by carrageenan Edema Assay; 30-39; assay type: functional; conditions: Rattus norvegicus
# Rattus norvegicus [14] = experiment: Antiinflammatory efficacy is measured by the weight gain in rats during the 3 week adjuvant arthritis test at 0.08 mM/kg (33.7 mg); assay type: functional; summary of the method: as §2
# Rattus norvegicus [15] = experiment: Antiinflammatory efficacy is measured by the weight gain in rats during the 3 week adjuvant arthritis test at 0.002 mM/kg (0.51 mg); assay type: functional; summary of the method: as §2
# Rattus norvegicus [16] = experiment: Ulcerogenicity was measured in intestine during the 3 week adjuvant arthritis test, no of animals with ulcers out of animals tested at 0.06 mM/kg (15.2 mg) was reported; toxic; assay type: functional, organism-based
# Summary of the method: (§5)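 Male Sprague-Dawley rats (200–230 g) got 0.1 mL of a 0.6% M. butyricum adjuvant suspension in heavy mineral oil into the plantar tissue of one hind paw. Oral gavage dosing started the same day and continued daily for 21 days, in 1% gum tragacanth or corn oil-water emulsion. At the end, rats were killed and the small intestine and stomach were examined for ulcers, reported as animals with ulcers over animals tested.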
# Rattus norvegicus [17] = experiment: Antiinflammatory efficacy is measured by the percent inhibition of paw volume during the 3 week adjuvant arthritis test at 0.009 mM/kg (2.29 mg); assay type: functional; summary of the method: as §3
# Rattus norvegicus [18] = experiment: Antiinflammatory efficacy is measured by the percent inhibition of paw volume during the 3 week adjuvant arthritis test at 0.006 mM/kg ([…]); assay type: functional; summary of the method: as §3
# Rattus norvegicus [19] = experiment: Ulcerogenicity was measured in intestine during the 3 week adjuvant arthritis test, no of animals with ulcers out of 31 animals tested at 0.03 mM/kg (7.62 mg) was reported; assay type: functional; summary of the method: as §5
# Rattus norvegicus [20] = experiment: Potency relative to phenylbutazone at 0.006 mM/kg; assay type: functional
# Summary of the method: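 21-day adjuvant arthritis in male Sprague-Dawley rats (0.6% M. butyricum in mineral oil, intraplantar), with daily oral gavage from the day of adjuvant injection. Total hind-paw volume was measured by mercury displacement and percent inhibition calculated against adjuvant controls. The ED50 for 50% inhibition of paw volume was expressed relative to phenylbutazone, with 95% confidence limits.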
# Rattus norvegicus [21] = experiment: Ulcerogenicity was measured in stomach during the 3 week adjuvant arthritis test, no of animals with ulcers out of 24 animals tested at 0.009 mM/kg (2.29 mg) was reported; assay type: functional; summary of the method: as §5
# Rattus norvegicus [22] = experiment: Ulcerogenicity was measured in intestine during the 3 week adjuvant arthritis test, no of animals with ulcers out of 4 animals tested at 0.002 mM/kg (0.51 mg) was reported; assay type: functional; summary of the method: as §5
# Rattus norvegicus [23] = experiment: Antiinflammatory efficacy is measured by the percent inhibition of paw volume during the 3 week adjuvant arthritis test at 0.002 mM/kg (0.51 mg); assay type: functional; summary of the method: as §3
# Rattus norvegicus [24] = experiment: Ulcerogenicity was measured in stomach during the 3 week adjuvant arthritis test, no of animals with ulcers out of 4 animals tested at 0.002 mM/kg (0.51 mg) was reported; assay type: functional; summary of the method: as §5
# Rattus norvegicus [25] = experiment: Antiinflammatory efficacy is measured by the weight gain in rats during the 3 week adjuvant arthritis test at 0.009 mM/kg (2.29 mg); assay type: functional; summary of the method: as §2
# Rattus norvegicus [26] = experiment: The percent inhibition was calculated from the average differences in hind paw volume between the adjuvant injected controls and the adjuvant-injected medicated rats at 0.08 mmol/kg; 0.009-82; assay type: functional; conditions: read-out: Inhibition
# Rattus norvegicus [27] = experiment: Antiinflammatory efficacy is measured by the weight gain in rats during the 3 week adjuvant arthritis test at 0.006 mM/kg (0.152 mg); assay type: functional; summary of the method: as §2
# Rattus norvegicus [28] = experiment: The mean increase in paw volume was compared between drug treated groups and placebo to calculate the percent inhibition in rats at 0.02 mmol/kg by carrageenan Edema Assay; 60-69; assay type: functional
# Rattus norvegicus [29] = experiment: Ulcerogenicity was measured in stomach during the 3 week adjuvant arthritis test, no of animals with ulcers out of 31 animals tested at 0.03 mM/kg (7.62 mg) was reported; assay type: functional; summary of the method: as §5
# Rattus norvegicus [30] = experiment: Ulcerogenicity was measured in intestine during the 3 week adjuvant arthritis test, no of animals with ulcers out of 24 animals tested at 0.009 mM/kg (2.29 mg) was reported; assay type: functional; summary of the method: as §5
# Rattus norvegicus [31] = experiment: Ulcerogenicity was measured in stomach during the 3 week adjuvant arthritis test, no of animals with ulcers out of 8 animals tested at 0.08 mM/kg (24.7 mg) was reported; assay type: functional; summary of the method: as §1
# Rattus norvegicus [32] = experiment: Ulcerogenicity was measured in stomach during the 3 week adjuvant arthritis test, no of animals with ulcers out of 8 animals tested at 0.16 mM/kg (49.4 mg) was reported.; assay type: functional; summary of the method: as §1
# Rattus norvegicus [33] = experiment: Ulcerogenicity was measured in intestine during the 3 week adjuvant arthritis test, no of animals with ulcers out of 8 animals tested at 0.08 mM/kg (24.7 mg) was reported; assay type: functional; summary of the method: as §4
# Rattus norvegicus [34] = experiment: Antiinflammatory efficacy is measured by the weight gain in rats during the 3 week adjuvant arthritis test at 0.08 mM/kg(24.7 mg); assay type: functional; summary of the method: as §2
# Rattus norvegicus [35] = experiment: Antiinflammatory efficacy is measured by the percent inhibition of paw volume during the 3 week adjuvant arthritis test at 0.08 mM/kg(24.7 mg); assay type: functional; summary of the method: as §3
# Rattus norvegicus [36] = experiment: Potency relative to phenylbutazone at 0.08 mM/kg; assay type: functional
# Rattus norvegicus [37] = experiment: Ulcerogenicity was measured in intestine during the 3 week adjuvant arthritis test, no of animals with ulcers out of 8 animals tested at 0.16 mM/kg (49.4 mg) was reported.; assay type: functional; summary of the method: as §1
# Rattus norvegicus [38] = experiment: The percent inhibition was calculated from the average differences in hind paw volume between the adjuvant injected controls and the adjuvant-injected medicated rats at 0.08 mmol/kg; 60-69; assay type: functional; conditions: Rattus norvegicus
smiles,measurement,setting,value
CC(CN1CCCCC1CC1CCCCC1)c1cccc(C(=O)c2ccc(F)cc2)c1 (stereo unspecified),Ulcerogenic index,Rattus norvegicus [1],1
same,Weight gain,Rattus norvegicus [2],50%
same,inhibition in vivo at 80 µmol/kg,Rattus norvegicus [3],80%
same,Weight gain,Rattus norvegicus [4],31%
same,Ulcerogenic index,Rattus norvegicus [5],Toxic
same,Inhibition,Rattus norvegicus [6],61%
same,Inhibition,Rattus norvegicus [7],55%
same,Ulcerogenic index,Rattus norvegicus [8],0
same,highest non-ulcerogenic dose,Rattus norvegicus [9],3 µmol/kg
same,Ulcerogenic index,Rattus norvegicus [10],1
same,Ulcerogenic index,Rattus norvegicus [11],3
same,Inhibition,Rattus norvegicus [12],85%
same,inhibition in vivo at 20 µmol/kg,Rattus norvegicus [13],30%
same,Weight gain,Rattus norvegicus [14],81%
CC(C(=O)O)c1cccc(C(=O)c2ccccc2)c1 (stereo unspecified) [KETOPROFEN],Weight gain,Rattus norvegicus [15],35%
same,Ulcerogenic index,Rattus norvegicus [16],Toxic
same,Inhibition,Rattus norvegicus [17],82%
same,Inhibition,Rattus norvegicus [18],31%
same,Ulcerogenic index,Rattus norvegicus [19],22
same,Relative potency,Rattus norvegicus [20],32.4%
same,Ulcerogenic index,Rattus norvegicus [21],6
same,Ulcerogenic index,Rattus norvegicus [22],0
same,highest non-ulcerogenic dose,Rattus norvegicus [9],1 µmol/kg
same,Inhibition,Rattus norvegicus [23],68%
same,Ulcerogenic index,Rattus norvegicus [24],0
same,Weight gain,Rattus norvegicus [25],79%
same,inhibition in vivo at 80 µmol/kg,Rattus norvegicus [26],82%
same,Weight gain,Rattus norvegicus [27],21%
same,inhibition in vivo at 20 µmol/kg,Rattus norvegicus [28],60%
same,Ulcerogenic index,Rattus norvegicus [29],3
same,Ulcerogenic index,Rattus norvegicus [30],4
CC(CN1CCOCC1)c1cccc(C(=O)c2ccccc2)c1 (stereo unspecified),Ulcerogenic index,Rattus norvegicus [31],0
same,Ulcerogenic index,Rattus norvegicus [32],1
same,Ulcerogenic index,Rattus norvegicus [33],1
same,Weight gain,Rattus norvegicus [34],66%
same,Inhibition,Rattus norvegicus [35],82%
same,highest non-ulcerogenic dose,Rattus norvegicus [9],8 µmol/kg
same,Relative potency,Rattus norvegicus [36],8.6%
same,Ulcerogenic index,Rattus norvegicus [37],3
same,inhibition in vivo at 20 µmol/kg,Rattus norvegicus [13],30%
same,inhibition in vivo at 80 µmol/kg,Rattus norvegicus [38],80%
